Screening results: PubChem BioAssay, several laboratories
NR2E3 ag-1 = inhibitors of NR2E3-RetCOR corepressor binding, primary screen, NR2E3 agonist project, biochemical, TR-FRET, GST-NR2E3, biotin-RetCOR; Photoreceptor-specific nuclear receptor (Homo sapiens), Q9Y5X4; 1536-well; inhibition of corepressor binding, % at 4.78 µM; actives 0.12% (n = 320,000); AID 2300, 2010;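 active means percent inhibition above the cutoff of mean plus 3 SD of all tested compounds, set per screening campaign, cut at about 20% in these data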;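 further: 0% = DMSO wells and 100% = biotin wells as full block of FRET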
Target sequence (Q9Y5X4 whole entry, looked up): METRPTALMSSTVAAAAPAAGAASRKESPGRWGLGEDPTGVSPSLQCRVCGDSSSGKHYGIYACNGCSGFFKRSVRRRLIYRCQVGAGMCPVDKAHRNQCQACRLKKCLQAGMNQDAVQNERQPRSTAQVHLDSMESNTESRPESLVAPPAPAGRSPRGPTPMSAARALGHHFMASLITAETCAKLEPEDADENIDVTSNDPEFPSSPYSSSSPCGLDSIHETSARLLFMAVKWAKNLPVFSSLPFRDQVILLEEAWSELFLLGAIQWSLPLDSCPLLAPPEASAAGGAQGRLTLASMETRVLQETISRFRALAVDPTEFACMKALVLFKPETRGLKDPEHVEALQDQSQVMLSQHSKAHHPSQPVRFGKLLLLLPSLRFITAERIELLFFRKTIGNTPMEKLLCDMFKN
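system = GST-tagged NR2E3 plus biotinylated RetCOR corepressor | input = 1.35 nM GST-NR2E3 | also added = 7 nM biotin-RetCOR | schedule = 5 h incubation at 4 °C | measured by = TR-FRET with europium anti-GST and streptavidin-D2, 340 nm excitation | read-out = percent loss of FRET ratio relative to control wells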
NR2E3 ag-2 = NR2E3 agonists in two-hybrid cells, primary screen, cell-based, luminescence, CHO-S, Gal4-NCOR/VP16-NR2E3 | AID 602229, 2012 | luciferase | Photoreceptor-specific nuclear receptor (Homo sapiens), Q9Y5X4 | inhibition of corepressor binding, % at 3.98 µM | actives 0.35% (n = 360,000);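 active means inhibition above the mean of all tested compounds plus 3 SD, cut at about 70% in these data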;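 further: 0% = DMSO with NR2E3 transfected cells and 100% = cells lacking NR2E3 construct; higher means lower luciferase signal from less NR2E3 corepressor binding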
FXN GAA850 act = FXN promoter activators, primary screen, cell-based, luciferase luminescence, HEK293 lucGAA850; HEK293 lucGAA850 FXN promoter luciferase reporter, 24 h; percent of 10 µM SAHA response; activation, % at 6 µM; actives 0.56% (n = 360,000); AID 540364, 2011;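 active means activation above the average of all compounds screened plus 3 SD, cutoff fixed separately per campaign, cut at about 7.5% in these data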;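 further: 0% = DMSO wells and 100% = 10 µM SAHA wells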
Myeloid diff 2 = induction of myeloid progenitor differentiation, primary screen, cell-based, flow cytometry, MLPCN library | calls only at 10 µM | ER-HoxA9 myeloid progenitors, lysozyme-GFP differentiation | actives 1% (n = 360,000) | AID 624256, 2012;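 active means normalized GFP-positive differentiation at or above the plate's own cutoff, the solvent-only control mean plus 3 SD; inconclusive means no clear call, values can overlap the other calls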;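 further: cells exposed to compound for four days before flow analysis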
T cell HTS = modulators of CD8 T cell-vesicle binding, primary screen, mouse 2C CD8+ T cells, flow cytometry. response (vesicle binding), % at 7 µM. 2C CD8+ T cell-vesicle binding; active compounds read low. actives 0.068% (n = 330,000);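 active means response, share of CD8 T cells binding vesicles, and their 90th percentile fluorescence all below set limits, cut at about 80% in these data, passing the limit was not always enough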;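 further: values below 100% mean blocked vesicle binding to the CD8+ T cells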
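Material: 2C TCR transgenic mouse naive CD8+ T cells, MACS-purified. Also added: QL9-charged Drosophila Ld/ICAM-1/B7-1 vesicles. Timing: binding 1.5 h at 37 °C. Measured by: high-throughput flow cytometry with anti-B7-1 and anti-CD8 staining. Read-out: percent CD8+ FL2 mean versus row control. Controls: Unloaded micro-vesicles (low), QL9 vesicles with 0.7% DMSO (high).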
Myeloid diff CP1 = inducers of myeloid progenitor differentiation, confirmation, cell-based, GFP/Mac1 flow cytometry, cherry pick 01. calls only. actives 2% (n = 2,300). shares compounds with Myeloid diff 2. AID 651706, 2012. ER-HoxA9 myeloid progenitors, GFP/Mac1 double-positive flow;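 active means share of green or green-and-red cells above 9 and 9% in run 1 or 4 and 3% in run 2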
GFP autofluor = counter-screen for myeloid differentiation promoters: compound fluorescence; ER-HoxA9 myeloid progenitors, no estrogen, GFP autofluorescence flow cytometry; vehicle wells 0%, positive control 100%; actives 7.4% (n = 2,300); shares compounds with Myeloid diff 2; fluorescence response, % (concentration not given with the values);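 active means over 5% cells positive for green fluorescent reporter, or over 2% positive for both it and APC stain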;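 further: range taken on the double positive population between DMSO and positive control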
An asterisk follows results filed as active; i = inactive; ? = inconclusive; nt = not tested or not shown; + = active, no number. An excerpt weighted towards active compounds, which were near 2% of everything screened.

SMILES	NR2E3 ag-1	NR2E3 ag-2	FXN GAA850 act	Myeloid diff 2	T cell HTS	Myeloid diff CP1	GFP autofluor
CCCOc1cccc(C2C(C(=O)c3ccco3)=C(O)C(=O)N2c2nnc(C)s2)c1 (configuration not stated)	13	-27	4	nt	248	nt	nt
CCOc1ccc(OCc2ccc(C(=O)NN)o2)cc1	-1	-69	3	+	82	i	0
Cc1ccc(-c2cc(C(=O)NN3CCOCC3)c3cc(Br)ccc3n2)o1	4	-8	-2	i	155	nt	nt
NNC(=O)c1csc(-c2ccccc2)n1	3	-19	1	+	763	i	0
CCCCNC(=O)CCc1nc2cccnc2n1Cc1ccccc1	4	-52	-1	+	211	i	0
COc1ccc(C(=O)OCC(=O)c2ccc3c(c2)NC(=O)CO3)cc1S(=O)(=O)N1CCOCC1	nt	-8	0	i	436	nt	nt
CC[C@]12c3[nH]c4ccc(Cl)cc4c3CCN1C(=O)[C@@H](CC(=O)NCc1ccc(OC)c(OC)c1)C[C@@H]2C(=O)N1CCN(C(=O)c2ccco2)CC1	nt	-12	-2	i	nt	nt	nt
CC(=O)C1=CCC(c2ccc(C)o2)N(S(=O)(=O)c2ccc(C)cc2)C1 (configuration not stated)	nt	-12	nt	i	nt	nt	nt
COCCNC(=O)C1(C)CCN(C(=O)c2ccc(C(F)(F)F)nc2C)C1 (configuration not stated)	nt	-11	1	i	nt	nt	nt
COc1ccc(Br)c(-c2nc(CS(=O)(=O)c3ccc(F)cc3)no2)c1	3	-14	-1	i	575	i	0
COc1ccc(S(=O)(=O)N[C@@H](Cc2ccc(Cl)cc2)C(=O)N2CC[C@@]3(O)CCCC[C@H]3C2)cc1	3	-1	-2	i	568	i	0
COc1ccc(-c2nc(NC(=O)C3CC(=O)N(Cc4ccco4)C3)sc2C)cc1 (configuration not stated)	2	20	0	i	245	i	0
Cc1nn(C)c(C)c1S(=O)(=O)NC1CCCC1	4	12	1	i	110	nt	nt
CCOC(=O)c1oc2ccc(CNC3CCCCC3)c(Cl)c2c1C	4	4	0	+	432	i	0
Cc1ccc(C(=O)OCCc2c(C)[nH]n(-c3ccccc3)c2=O)cc1	1	2	3	i	964	i	0
CCC(C)[C@H](NC(=O)NCc1ccccc1Cl)C(=O)OC (some centres not stated)	1	6	0	i	373	i	0
NS(=O)(=O)c1ccc(NC(=O)CCc2ccccc2)cc1	4	1	1	i	204	i	0
Nc1ccc(Nc2ccccc2)c(Cl)c1	1	-5	6	?	121	nt	nt
CCCN1CCc2c(sc(NC(=O)c3ccc(S(=O)(=O)N(C)c4ccccc4)cc3)c2C(=O)NC)C1	2	-21	-2	+	306	i	1
O=C(/C=C/c1ccc(-c2ccccc2[N+](=O)[O-])o1)c1ccc(Br)cc1	0	-24	1	i	318	nt	nt
COc1ccc2ccccc2c1CNC(=O)CC1C(=O)NCCN1CC(C)C (configuration not stated)	-4	13	0	+	211	i	0
CCCCOc1ccc(C(O)(CCC)CCN2CCOCC2)cc1 (configuration not stated)	-1	5	1	i	206	i	0
CCCC(=O)N1CCCC1(C)C(=O)Nc1ccc2nc(C)ccc2c1 (configuration not stated)	nt	-26	-1	i	nt	nt	nt
CCOC(=O)/C(=N/Nc1ccccc1)c1csc(Nc2ccccc2)n1	-1	-25	7	i	296	nt	nt
O=C(O)c1cccc(S(=O)(=O)NCC2COc3ccccc3O2)c1 (configuration not stated)	nt	-14	0	i	155	i	1
SMILES	NR2E3 ag-1	NR2E3 ag-2	FXN GAA850 act	Myeloid diff 2	T cell HTS	Myeloid diff CP1	GFP autofluor
O=C(Cc1ccccc1)N/N=C/c1ccc([N+](=O)[O-])s1	-4	-5	1	+	227	i	3
CCc1nc2ccc(C(=O)Nc3cccc(OCC(=O)N(C)C)c3)cn2c1N(C)Cc1cc2ccccc2s1	nt	23	-1	i	nt	nt	nt
O=c1ccc2cc(S(=O)(=O)N3CCN(c4ccccc4F)CC3)ccc2o1	4	-6	1	i	202	nt	nt
CC1CC(C)CN(c2ncc3c(n2)CC(c2ccc(Cl)cc2)CC3=O)C1 (configuration not stated)	5	11	-1	i	381	i	0
O=C(Nc1ccccc1Br)C1CCCN1S(=O)(=O)c1cccc2nsnc12 (configuration not stated)	-1	3	-1	i	684	nt	nt
NC(=O)c1c(/N=C/c2cccs2)sc2c1CCCC2	-2	-29	4	i	363	nt	nt
O=C(NC(Cc1ccccc1)C(=O)N1CCN(c2ccc(F)cc2)CC1)c1ccccc1 (configuration not stated)	nt	0	-2	i	nt	nt	nt
C=CCN1C(=O)C(Cc2ccc(C)cc2)S/C1=N/N=C/c1ccco1 (configuration not stated)	0	19	2	nt	349	i	1
COc1ccccc1CNc1nc(NC(C)C)nc2ccsc12	nt	0	-2	i	nt	nt	nt
CCOC(=O)c1sc(NC(=O)Cn2nnc3sc4c(c3c2=O)CCC(C(C)(C)C)C4)nc1C (configuration not stated)	-3	21	0	i	247	nt	nt
FC(F)(F)c1ccc(-c2nc3ccccc3s2)cc1	nt	-37	nt	i	nt	nt	nt
CCCCN1C(=O)c2ccc(C(=O)NC3(C)CCS(=O)(=O)C3)cc2C1=O (configuration not stated)	1	7	0	+	i	i	0
CCN(C(=O)CN1C(=O)COc2ccc(S(=O)(=O)N3CCCCCC3)cc21)c1cccc(C)c1	-3	-16	2	i	187	nt	nt
CSc1nsc(/C=C/Nc2ccc(C)c(C)c2)c1C#N	6	-1	1	i	361	nt	nt
COc1ccc(-c2nc(N)ncc2Oc2ccccc2Br)c(O)c1	2	-50	2	+	231	i	0
CC(=O)Oc1ccc(Cn2cnc3cc4ccccc4cc32)cc1	1	18	1	i	413	i	0
CC(C)(C)NC(=O)C1(C)CCC(=O)N1C1CC1 (configuration not stated)	nt	-5	nt	i	nt	nt	nt
O=C(NCc1cccnc1)c1cc(C(=O)C2CC2)c[nH]1	1	-1	1	i	397	nt	nt
